Results published in ChEMBL document CHEMBL4480459, “Acylated Lignans Isolated from Brachanthemum gobicum and Their Trypanocidal Activity” (J Nat Prod, 2019).
pIC50: −log10 of the molar value.

System: Trypanosoma congolense
Experiment: Trypanocidal activity against bloodstream form of Trypanosoma congolense IL3000 after 72 hrs by CellTiter-Glo reagent-based luminescence assay
Assay type: functional, organism-based
Details: IL3000, 72 h
Outline: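 BSF parasites maintained daily in HMI-9 medium. Compounds serially diluted 5-fold in HMI-9 from 25 μg/mL to 1.6 ng/mL and incubated with trypanosomes for 72 h. Viability read by luminescence after CellTiter-Glo addition; IC50 calculated from the dilution series. Pentamidine as positive control.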

SMILES | pIC50
COc1cc(/C=C/C(=O)O)ccc1O [FERULATE] | < 4.60
COc1cc(/C=C/COC(=O)CC(C)C)ccc1O | < 4.60
COc1cc(C=O)ccc1O [VANILLIN] | < 4.60
C=C(C=O)[C@H](COC(=O)CC(C)C)C(c1ccc(O)c(OC)c1)c1ccc(O)c(OC)c1 | 5.55
COc1cc([C@@H](O)[C@H](O)COC(=O)CC(C)C)ccc1O | < 4.60
COc1cc([C@@H]2Oc3c(OC)cc(C=O)cc3[C@H]2COC(=O)CC(C)C)ccc1O | 4.70
COc1cc([C@@H]2Oc3c(OC)cc(/C=C/C=O)cc3[C@H]2COC(=O)CC(C)C)ccc1O | 5.62
COc1cc([C@@H]2Oc3c(OC)cc(C(=O)O)cc3[C@H]2COC(=O)CC(C)C)ccc1O | < 4.60
COc1cc(C(=O)[C@@H](COC(=O)CC(C)C)Oc2ccc(/C=C/COC(=O)CC(C)C)cc2OC)ccc1O | 5.02
COc1cc(C(=O)[C@@H](COC(=O)CC(C)C)c2cc(C=O)cc(OC)c2O)ccc1O | < 4.60
COc1cc([C@@H](O)[C@@H](COC(=O)CC(C)C)Oc2ccc(/C=C/COC(=O)CC(C)C)cc2OC)ccc1O | 4.76
COc1cc([C@@H](OC)[C@H](O)COC(=O)CC(C)C)ccc1O | < 4.60
COc1cc([C@@H]2Oc3c(OC)cc(/C=C/COC(=O)CC(C)C)cc3[C@H]2COC(=O)CC(C)C)ccc1O | 4.87
COc1cc(/C=C/C=O)ccc1O [CONIFERYL ALDEHYDE] | < 4.60
COc1cc([C@@H]2Oc3c(OC)cc(/C=C/C=O)cc3[C@H]2COC(C)=O)ccc1O | 5.12
COc1cc(C(=O)[C@H](O)COC(=O)CC(C)C)ccc1O | < 4.60
COc1cc([C@@H]2Oc3c(OC)cc(/C=C/COC(C)=O)cc3[C@H]2COC(C)=O)ccc1O | 4.79
